From ChEMBL document CHEMBL5329156, “Discovery and development of novel substituted monohydrazides as potent antifungal agents” (RSC Med Chem, 2023)

Tests used:
Candida albicans [1] = assay: Antifungal activity against Candida albicans ATCC 10231 assessed as fungal growth inhibition by double dilution method; format: functional
In short: (§1)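 Broth microdilution after CLSI M27-A3/M38-A2 with minor changes. Single colony grown overnight in YPD at 35 °C, 200 rpm. Compound final range 0.06-31.3 µg/mL; incubated 48 h at 35 °C.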

Candida albicans [2] = assay: Antifungal activity against Candida albicans ATCC 64124 assessed as fungal growth inhibition by double dilution method; format: functional
In short: (§2)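 Broth microdilution after CLSI M27-A3/M38-A2 with minor modifications. A single colony was grown overnight in YPD at 35 °C with shaking at 200 rpm. Cells were mixed 1:1 with compound (final 0.06-31.3 µg/mL, from DMSO stocks) and incubated 48 h at 35 °C.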

Candida albicans [3] = assay: Antifungal activity against itraconazole/fluconazole susceptible Candida albicans ATCC MYA-2876 assessed as fungal growth inhibition by double dilution method; format: functional; in short: as §2
Candida albicans [4] = assay: Antifungal activity against itraconazole/fluconazole resistant Candida albicans ATCC 90819 assessed as fungal growth inhibition by double dilution method; format: functional; in short: as §2
Candida albicans [5] = assay: Antifungal activity against itraconazole/fluconazole susceptible Candida albicans ATCC MYA-2310 assessed as fungal growth inhibition by double dilution method; format: functional; in short: as §2
Candida albicans [6] = assay: Antifungal activity against itraconazole/fluconazole resistant Candida albicans ATCC MYA-1237 assessed as fungal growth inhibition by double dilution method; format: functional; in short: as §2
Candida albicans [7] = assay: Antifungal activity against itraconazole/fluconazole resistant Candida albicans ATCC MYA-1003 assessed as fungal growth inhibition by double dilution method; format: functional; in short: as §2
Nakaseomyces glabratus [8] = assay: Antifungal activity against Candida glabrata ATCC 2001 assessed as fungal growth inhibition by double dilution method; format: functional; in short: as §1
Pichia kudriavzevii [9] = assay: Antifungal activity against Pichia kudriavzevii ATCC 6258 assessed as fungal growth inhibition by double dilution method; format: functional; in short: as §1
Nakaseomyces glabratus [10] = assay: Antifungal activity against Candida glabrata ATCC 22019 assessed as fungal growth inhibition by double dilution method; format: functional; in short: as §1
[Candida] auris [11] = Antifungal activity against Candida auris AR Bank # 0384 assessed as fungal growth inhibition by double dilution method; format: functional; conditions: Candidozyma auris; in short: as §1
[Candida] auris [12] = Antifungal activity against Candida auris AR Bank # 0390 assessed as fungal growth inhibition by double dilution method; format: functional; conditions: Candidozyma auris; in short: as §1
Cryptococcus neoformans = assay: Antifungal activity against Cryptococcus neoformans ATCC MYA-895 assessed as fungal growth inhibition by double dilution method; format: functional; in short: as §1
Aspergillus terreus = assay: Antifungal activity against Aspergillus terreus ATCC MYA-3633 assessed as fungal growth inhibition by double dilution method; format: functional
Aspergillus fumigatus [13] = assay: Antifungal activity against Aspergillus fumigatus NRRL 163 assessed as fungal growth inhibition by double dilution method; format: functional
Aspergillus flavus = assay: Antifungal activity against Aspergillus flavus ATCC MYA-3631 assessed as fungal growth inhibition by double dilution method; format: functional
Aspergillus nidulans = assay: Antifungal activity against Aspergillus nidulans ATCC 38163 assessed as fungal growth inhibition by double dilution method; format: functional
Aspergillus fumigatus [14] = assay: Antifungal activity against Aspergillus fumigatus NRRL 5109 assessed as fungal growth inhibition by double dilution method; format: functional
Aspergillus fumigatus [15] = assay: Antifungal activity against Aspergillus fumigatus NRRL 6113 assessed as fungal growth inhibition by double dilution method; format: functional
[Candida] auris [16] = Antifungal activity against Candida auris AR Bank # 381 assessed as fungal growth inhibition by double dilution method; format: functional; conditions: Candidozyma auris; in short: as §1
[Candida] auris [17] = Antifungal activity against Candida auris AR Bank # 382 assessed as fungal growth inhibition by double dilution method; format: functional; conditions: Candidozyma auris; in short: as §1
[Candida] auris [18] = Antifungal activity against Candida auris AR Bank # 383 assessed as fungal growth inhibition by double dilution method; format: functional; conditions: Candidozyma auris; in short: as §1
[Candida] auris [19] = Antifungal activity against Candida auris AR Bank # 384 assessed as fungal growth inhibition by double dilution method; format: functional; conditions: Candidozyma auris; in short: as §1
[Candida] auris [20] = Antifungal activity against Candida auris AR Bank # 385 assessed as fungal growth inhibition by double dilution method; format: functional; conditions: Candidozyma auris; in short: as §1
[Candida] auris [21] = Antifungal activity against Candida auris AR Bank # 386 assessed as fungal growth inhibition by double dilution method; format: functional; conditions: Candidozyma auris; in short: as §1
[Candida] auris [22] = Antifungal activity against Candida auris AR Bank # 387 assessed as fungal growth inhibition by double dilution method; format: functional; conditions: Candidozyma auris; in short: as §1
[Candida] auris [23] = Antifungal activity against Candida auris AR Bank # 388 assessed as fungal growth inhibition by double dilution method; format: functional; conditions: Candidozyma auris; in short: as §1
[Candida] auris [24] = Antifungal activity against Candida auris AR Bank # 389 assessed as fungal growth inhibition by double dilution method; format: functional; conditions: Candidozyma auris; in short: as §1
[Candida] auris [25] = Antifungal activity against Candida auris AR Bank # 390 assessed as fungal growth inhibition by double dilution method; format: functional; conditions: Candidozyma auris; in short: as §1
Candida duobushaemulonii [26] = assay: Antifungal activity against Candida duobushaemulonii AR Bank # 391 assessed as fungal growth inhibition by double dilution method; format: functional; conditions: Candidozyma duobushaemuli; in short: as §1
Candida duobushaemulonii [27] = assay: Antifungal activity against Candida duobushaemulonii AR Bank # 392 assessed as fungal growth inhibition by double dilution method; format: functional; conditions: Candidozyma duobushaemuli; in short: as §1
[Candida] haemuloni [28] = Antifungal activity against Candida haemulonii AR Bank # 393 assessed as fungal growth inhibition by double dilution method; format: functional; conditions: Candidozyma haemuli; in short: as §1
Candida duobushaemulonii [29] = assay: Antifungal activity against Candida duobushaemulonii AR Bank # 394 assessed as fungal growth inhibition by double dilution method; format: functional; conditions: Candidozyma duobushaemuli; in short: as §1
[Candida] haemuloni [30] = Antifungal activity against Candida haemulonii AR Bank # 395 assessed as fungal growth inhibition by double dilution method; format: functional; conditions: Candidozyma haemuli; in short: as §1
Kodamaea ohmeri = assay: Antifungal activity against Kodamaea ohmeri AR Bank # 396 assessed as fungal growth inhibition by double dilution method; format: functional; in short: as §1
Pichia kudriavzevii [31] = assay: Antifungal activity against Pichia kudriavzevii AR Bank # 397 assessed as fungal growth inhibition by double dilution method; format: functional; in short: as §1
Clavispora lusitaniae = assay: Antifungal activity against Clavispora lusitaniae AR Bank # 398 assessed as fungal growth inhibition by double dilution method; format: functional; in short: as §1
Saccharomyces cerevisiae [32] = assay: Antifungal activity against Saccharomyces cerevisiae AR Bank # 399 assessed as fungal growth inhibition by double dilution method; format: functional; in short: as §1
Saccharomyces cerevisiae [33] = assay: Antifungal activity against Saccharomyces cerevisiae AR Bank # 400 assessed as fungal growth inhibition by double dilution method; format: functional; in short: as §1
J774.A1 = assay: Cytotoxicity against J774A.1 cells assessed as reduction in cell viability at 31.3 microg/ml; format: toxicity, cell-based; conditions: mouse, dose 31.3 µg/ml
In short: (§3)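 Cells in DMEM with 10% FBS and 1% Pen/Strep, seeded at 10,000 cells/well and held overnight at 37 °C, 5% CO2. Compounds added at final 31.3-0.12 µg/mL (0.05% DMSO vehicle) for 24 h. Resazurin then added for 6 h; fluorescence read at ex 560/em 590. Triton X-100 1% as positive control; values normalized to vehicle. Run in quadruplicate.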

HEK293 = assay: Cytotoxicity against human HEK-293 cells assessed as reduction in cell viability at 31.3 microg/ml; format: toxicity, cell-based; conditions: dose 31.3 µg/ml; in short: as §3
HepG2 = assay: Cytotoxicity against human HepG2 cells assessed as reduction in cell viability upto 31.3 microg/ml; format: toxicity, cell-based; conditions: dose < 31.3 µg/ml; in short: as §3

O=C(NNc1cccc(Cl)c1)c1cnccn1
≤ 0.06 µg/mL: MIC ([Candida] auris [21])
> 31.3 µg/mL: MIC (Aspergillus fumigatus [13]) | MIC (Aspergillus flavus) | MIC (Aspergillus fumigatus [14]) | MIC (Aspergillus fumigatus [15])
0.49 µg/mL: MIC ([Candida] auris [16]) | MIC ([Candida] auris [25]) | MIC (Clavispora lusitaniae)
0.12 µg/mL: MIC ([Candida] auris [17]) | MIC (Candida duobushaemulonii [27]) | MIC (Candida duobushaemulonii [29]) | MIC (Kodamaea ohmeri) | MIC (Pichia kudriavzevii [31])
0.98 µg/mL: MIC (Candida albicans [6]) | MIC (Candida albicans [7]) | MIC ([Candida] auris [12]) | MIC (Aspergillus terreus) | MIC (Aspergillus nidulans) | MIC ([Candida] auris [19]) | MIC (Saccharomyces cerevisiae [32]) | MIC (Saccharomyces cerevisiae [33])
Non-Toxic: Activity (J774.A1) | Activity (HEK293) | Activity (HepG2)
1.95 µg/mL: MIC (Candida albicans [2]) | MIC (Candida albicans [3]) | MIC (Nakaseomyces glabratus [10]) | MIC ([Candida] auris [11])
7.8 µg/mL: MIC (Candida albicans [5])
0.24 µg/mL: MIC (Candida albicans [1]) | MIC (Pichia kudriavzevii [9]) | MIC (Cryptococcus neoformans) | MIC ([Candida] auris [18]) | MIC ([Candida] auris [20]) | MIC ([Candida] auris [22]) | MIC ([Candida] auris [23]) | MIC ([Candida] auris [24]) | MIC (Candida duobushaemulonii [26]) | MIC ([Candida] haemuloni [28]) | MIC ([Candida] haemuloni [30])
3.9 µg/mL: MIC (Candida albicans [4]) | MIC (Nakaseomyces glabratus [8])
